Data published in ChEMBL document CHEMBL6134766, “Design, synthesis, and evaluation of benzhydrylpiperazine-based novel dual COX-2/5-LOX inhibitors with anti-inflammatory and anti-cancer activity” (RSC Med Chem, 2025).
Counter-ions that a name gives are not always drawn. Activity calls are given as the source filed them. The rule behind the calls is not given here.

Experiments:
[1] = target: T1, Prostaglandin G/H synthase 1 (Ovis aries, UniProt P05979); test: Inhibition of ovine COX-1 using arachidonic acid as substrate in presence of hemin by TMPD reagent-based colorimetry
T1 sequence (P05979 whole entry): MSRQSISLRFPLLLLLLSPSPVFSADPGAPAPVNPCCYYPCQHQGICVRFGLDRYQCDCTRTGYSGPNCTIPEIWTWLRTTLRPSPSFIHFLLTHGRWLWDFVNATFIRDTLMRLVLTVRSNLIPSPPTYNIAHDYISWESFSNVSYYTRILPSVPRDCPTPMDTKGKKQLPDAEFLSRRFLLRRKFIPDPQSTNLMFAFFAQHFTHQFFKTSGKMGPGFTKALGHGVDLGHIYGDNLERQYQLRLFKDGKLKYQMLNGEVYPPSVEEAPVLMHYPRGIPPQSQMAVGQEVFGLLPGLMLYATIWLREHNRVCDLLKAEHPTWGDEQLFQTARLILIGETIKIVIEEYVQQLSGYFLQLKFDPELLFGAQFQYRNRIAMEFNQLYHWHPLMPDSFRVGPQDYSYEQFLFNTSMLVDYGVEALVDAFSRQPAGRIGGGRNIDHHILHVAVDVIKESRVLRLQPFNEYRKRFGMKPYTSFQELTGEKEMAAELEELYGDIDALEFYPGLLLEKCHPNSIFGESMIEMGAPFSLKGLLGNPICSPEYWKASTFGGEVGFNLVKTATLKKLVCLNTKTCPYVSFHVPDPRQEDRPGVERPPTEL

[2] = target: T2, Polyunsaturated fatty acid 5-lipoxygenase (Homo sapiens, UniProt P09917); test: Inhibition of 5-LOX (unknown origin) using arachidonic acid as substrate preincubated for 5 mins followed by substrate addition measured after 10 mins by spectrophotometry
T2 sequence (P09917 whole entry): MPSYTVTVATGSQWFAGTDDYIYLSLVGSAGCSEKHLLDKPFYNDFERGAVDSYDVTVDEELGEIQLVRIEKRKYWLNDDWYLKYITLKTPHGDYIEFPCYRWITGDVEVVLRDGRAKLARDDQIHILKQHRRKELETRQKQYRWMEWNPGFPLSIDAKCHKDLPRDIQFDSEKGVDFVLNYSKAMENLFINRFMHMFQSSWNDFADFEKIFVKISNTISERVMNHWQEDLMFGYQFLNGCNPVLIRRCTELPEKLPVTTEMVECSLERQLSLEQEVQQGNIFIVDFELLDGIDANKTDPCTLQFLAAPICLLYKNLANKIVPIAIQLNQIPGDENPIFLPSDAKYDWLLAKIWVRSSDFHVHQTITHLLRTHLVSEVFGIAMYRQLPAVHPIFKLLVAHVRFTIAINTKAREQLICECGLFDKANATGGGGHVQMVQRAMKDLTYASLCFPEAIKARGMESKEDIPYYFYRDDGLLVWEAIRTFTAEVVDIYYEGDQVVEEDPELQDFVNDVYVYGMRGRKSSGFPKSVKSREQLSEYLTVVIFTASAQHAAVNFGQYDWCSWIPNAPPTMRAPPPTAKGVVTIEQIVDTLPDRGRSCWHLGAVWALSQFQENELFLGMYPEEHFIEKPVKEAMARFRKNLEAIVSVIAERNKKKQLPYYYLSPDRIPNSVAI

Rattus norvegicus [3] = test: Anti-inflammatory activity in arachidonic acid-induced paw edema Wistar rat model assessed as swelling thickness of paw at 10 mg/kg, po measured after 1 hr by digital vernier caliper (reference value: 6.51 +/- 0.37 millimeter); format: functional
Rattus norvegicus [4] = test: Anti-inflammatory activity in arachidonic acid-induced paw edema Wistar rat model assessed as protection against swelling thickness of paw at 10 mg/kg, po measured after 1 hr by digital vernier caliper (reference value: 0 %); format: functional
Rattus norvegicus [5] = test: Cardio-protective activity in ISO-treated Wistar rat assessed as decrease in serum LDH level at 10 mg/kg, po; format: functional, organism-based
Outline: (§1)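 Rats (n = 6/group) given ISO 100 mg kg−1 s.c., then oral test compound in 0.3% CMC; vehicle controls. Retro-orbital blood, serum separated at 4000 rpm, 4 °C, 10 min; LDH and CK-MB by commercial kits; mean ± SD.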

Rattus norvegicus [6] = test: Cardio-protective activity in ISO-treated Wistar rat assessed as decrease in serum CK-MB level at 10 mg/kg, po; format: functional, organism-based; outline: as §1
A549 = test: Cytotoxicity against human A549 cells assessed as growth inhibition incubated for 48 hrs by SRB assay; details: A549, 48 h
COLO 205 = test: Cytotoxicity against human COLO 205 cells assessed as growth inhibition incubated for 48 hrs by SRB assay; details: COLO 205, 48 h
MIA PaCa-2 = test: Cytotoxicity against human MIA PaCa-2 cells assessed as growth inhibition incubated for 48 hrs by SRB assay; details: MIA PaCa-2, 48 h

Row | Compound | IC50 [1] | IC50 [2] | further results
1 | FC(F)(F)Oc1ccc(-c2nnc(CN3CCN(C(c4ccccc4)c4ccc(Cl)cc4)CC3)o2)cc1 (configuration not stated) | 27.9 µM | 9.4 µM | –
2 | O=[N+]([O-])c1cc(-c2nnc(CN3CCN(C(c4ccccc4)c4ccc(Cl)cc4)CC3)o2)cc([N+](=O)[O-])c1 (configuration not stated) | 37.7 µM | 18 µM | –
3 | Clc1ccc(C(c2ccccc2)N2CCN(Cc3nnc(-c4ccc(Cl)cc4Cl)o3)CC2)cc1 (configuration not stated) | 30.3 µM | 14.4 µM | –
4 | Fc1cc(F)c(-c2nnc(CN3CCN(C(c4ccccc4)c4ccc(Cl)cc4)CC3)o2)cc1F (configuration not stated) | 32.7 µM | 19.9 µM | –
5 | O=[N+]([O-])c1ccccc1-c1nnc(CN2CCN(C(c3ccccc3)c3ccc(Cl)cc3)CC2)o1 (configuration not stated) | 29.9 µM | 13.5 µM | –
6 | O=[N+]([O-])c1cc(-c2nnc(CN3CCN(C(c4ccccc4)c4ccc(Cl)cc4)CC3)o2)ccc1Cl (configuration not stated) | 38.5 µM | 11.2 µM | –
7 | CC(c1cc2ccccc2s1)N(O)C(N)=O (configuration not stated) [ZILEUTON] | – | – | Activity (Rattus norvegicus [3]): 3.39 mm; Activity (Rattus norvegicus [4]): 47.95%
8 | Cc1ccc(-c2cc(C(F)(F)F)nn2-c2ccc(S(N)(=O)=O)cc2)cc1 [CELECOXIB] | – | – | Activity (Rattus norvegicus [3]): 1.79 mm; Activity (Rattus norvegicus [4]): 72.59%; Activity (Rattus norvegicus [5]): inactive; Activity (Rattus norvegicus [6]): inactive
9 | Fc1ccc(-c2nnc(CN3CCN(C(c4ccccc4)c4ccc(Cl)cc4)CC3)o2)c(F)c1 (configuration not stated) | 34.8 µM | 9.33 µM | –
10 | COc1cccc2c1C(=O)c1c(O)c3c(c(O)c1C2=O)C[C@@](O)(C(=O)CO)C[C@@H]3O[C@H]1C[C@H](N)[C@H](O)[C@H](C)O1 [DOXORUBICIN HYDROCHLORIDE] | – | – | GI50 (A549): 0.077 µM; GI50 (COLO 205): 0.1 µM; GI50 (MIA PaCa-2): 0.002 µM
11 | FC(F)(F)c1ccc(-c2nnc(CN3CCN(C(c4ccccc4)c4ccc(Cl)cc4)CC3)o2)cc1 (configuration not stated) | 27 µM | 13.7 µM | –

Second part, led by results:

Row | IC50 [1] | IC50 [2] | Compound | further results
12 | 34.5 µM | 10.3 µM | COc1ccc(-c2nnc(CN3CCN(C(c4ccccc4)c4ccc(Cl)cc4)CC3)o2)cc1 (configuration not stated) | –
13 | 30.7 µM | 9.89 µM | Cc1cccc(-c2nnc(CN3CCN(C(c4ccccc4)c4ccc(Cl)cc4)CC3)o2)c1 (configuration not stated) | –
14 | 36.3 µM | 20.3 µM | Oc1cccc(-c2nnc(CN3CCN(C(c4ccccc4)c4ccc(Cl)cc4)CC3)o2)c1 (configuration not stated) | –
15 | 25.5 µM | 13.5 µM | N#Cc1ccc(-c2nnc(CN3CCN(C(c4ccccc4)c4ccc(Cl)cc4)CC3)o2)cc1 (configuration not stated) | –
16 | 32.1 µM | 18.1 µM | Cc1ccc(-c2nnc(CN3CCN(C(c4ccccc4)c4ccc(Cl)cc4)CC3)o2)cc1 (configuration not stated) | –
17 | 36.3 µM | 15.3 µM | COc1cccc(-c2nnc(CN3CCN(C(c4ccccc4)c4ccc(Cl)cc4)CC3)o2)c1 (configuration not stated) | –
18 | 23 µM | 15 µM | N#Cc1cccc(-c2nnc(CN3CCN(C(c4ccccc4)c4ccc(Cl)cc4)CC3)o2)c1 (configuration not stated) | –
19 | 34.2 µM | 11.6 µM | Fc1ccc(-c2nnc(CN3CCN(C(c4ccccc4)c4ccc(Cl)cc4)CC3)o2)cc1 (configuration not stated) | –
20 | 38.4 µM | 9.81 µM | Clc1ccc(C(c2ccccc2)N2CCN(Cc3nnc(-c4ccccc4)o3)CC2)cc1 (configuration not stated) | –
21 | 32 µM | 16.2 µM | Clc1ccc(C(c2ccccc2)N2CCN(Cc3nnc(-c4cccc(Cl)c4)o3)CC2)cc1 (configuration not stated) | –
22 | 36.3 µM | 10.8 µM | Oc1ccc(-c2nnc(CN3CCN(C(c4ccccc4)c4ccc(Cl)cc4)CC3)o2)cc1 (configuration not stated) | –
